Test results as given in article PMC6853148 (Clinical and Translational Science, 2019).
Read-outs that look alike come from different tables or passages of the source.

Tests used:
[1] = cited from earlier work
B‐lymphocytes = assay type: in vivo, healthy female subjects; settings: for time for B‐lymphocytes to recover to 90% of baseline levels: average
Summary of the method: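 B-lymphocytes counted at baseline and after dosing. Individual post hoc PK estimates were fixed, then a Friberg-type semimechanistic model was fitted with a linear drug effect. It has a proliferation compartment, sequential transit compartments, a circulating pool, and feedback (baseline/current count, exponent γ). Baseline was the median predose count, with IIV. Log-transformed counts were fitted with additive residual error and checked by goodness-of-fit plots. Simulations covered single doses.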

P‐glycoprotein = settings: cited from earlier work
CYP3A = settings: cited from earlier work
[2] = 4‐week dog studies, male; no reference given; cited from earlier work
[3] = Population PK model of venetoclax in healthy subjects; assay type: in vivo, healthy female subjects
Summary of the method: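 Pooled data from 203 healthy women (21–65 y, BMI 18.6–30.1 kg/m2) given oral doses of 10–400 mg, 1–4 times with ≥7-day washout, after a 10-h fast or within 30 min of a low/moderate/high-fat breakfast. Serial plasma sampling up to 96 h; assayed by liquid–liquid extraction LC-MS/MS. Two-compartment nonlinear mixed-effects model with lagged first-order absorption, exponential IIV on CL/F, Vc/F and F, and combined residual error. Covariates kept by backward elimination (P < 0.01); low-fat meal as reference.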

[4] = test system: breast cancer resistance protein; settings: cited from earlier work
B cells = settings: patients with rheumatoid arthritis; cited from earlier work
[5] = model simulation, 200 mg single dose
[6] = covariate effect on bio-availability relative to low-fat meal

## CC1(C)CCC(CN2CCN(c3ccc(C(=O)NS(=O)(=O)c4ccc(NCC5CCOCC5)c([N+](=O)[O-])c4)c(Oc4cnc5[nH]ccc5c4)c3)CC2)=C(c2ccc(Cl)cc2)C1 [venetoclax, Venetoclax]
[1]; compared with fasting conditions
  increase of venetoclax exposures by food: threefold to fivefold
[1]; healthy subjects
  mean terminal elimination half‐life: 17 h
[1]; subjects with severe hepatic impairment
  mean terminal elimination half‐life: 35 h
B‐lymphocytes; even at the 400 mg dose
  B‐cell count recovered to 90% of baseline: ≤ 2 months
B‐lymphocytes; linear drug effect on B-lymphocytes, PD model parameter estimate
  Slope of drug effect: 20.9
B‐lymphocytes; [5]
  decrease in B‐lymphocytes: 24% (15–35%)
  time for B‐lymphocytes to recover to 90% of baseline levels: 48 (21–64) days
B‐lymphocytes; model simulation, 400 mg single dose
  time for B‐lymphocytes to recover to 90% of baseline levels: 59 (30–66) days
B‐lymphocytes; model simulation, three 200 mg doses every week or every other week
  recovery of B‐lymphocytes to 90% of baseline levels: ≤ 2 months
B‐lymphocytes; simulations/observed data
  time for B‐cell count to rise back to baseline: 2–3 months
P‐glycoprotein
  P‐glycoprotein transporter substrate: substrate
CYP3A
  metabolizing enzyme: mainly metabolized by CYP3A
[2]
  toxicology finding: testicular toxicity (germ cell loss)
[3]; [6]
  Fasting on F1: 0.29
  Moderate/high‐fat on F1: 1.47
[3]; covariate effect on bio-availability, Chinese ethnicity
  Chinese on F1: 1.53
[3]; covariate effect on bio-availability, coadministration of azithromycin
  Azithromycin on F1: 0.65
[3]; covariate effect on bio-availability, coadministration of rifampin
  Rifampin on F1: 4.91
[3]; covariate effect on bio-availability, low-fat meal is the reference category
  Low fat on F1: 1
[3]; female, human, plasma, oral
  Vd: 99 L
[3]; in vivo
  higher bioavailability with coadministration of rifampin: 391%
  higher clearance with coadministration of rifampin: 167%
  lower bio‐availability with coadministration of azithromycin: 35%
[3]; parameter Fixed, not estimated
  Dose nonlinearity on F1: −0.178
[3]; population PK estimate
  ALAG, absorption lag time: 0.04 days
  KA, absorption rate: 3.83 day⁻¹
[3]; population PK estimate, oral, healthy subjects
  CL/F, apparent clearance: 449 L/day
[3]; relative to a low‐fat meal
  higher bio‐availability with a moderate/high‐fat meal: 47%
  lower bio‐availability under fasting conditions: 71%
[4]
  breast cancer resistance protein transporter substrate: substrate

## rituximab
B cells
  time of reduction in B cells from circulation postinfusion: 1–28 weeks
